Where only a bound is given, the exact number is not on record here.

In series [1] the test system is Mus musculus. Description: Protection against recombinant human IL23-induced acanthosis C57BL/6 mouse model assessed as reduction in IL-17A mRNA levels at 15 mg/kg, po BID BID for 10 days by qRT-PCR analysis relative to control. Format: functional. More on the design: scale not given: the % may be the effect or the level left. Particulars: time 10 day. In short, it runs like this:
(§1)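 In the IL-23 ear-injection model in C57BL/6 mice with BID oral dosing, ear tissue was collected from all animals at study end on day 10. IL-17A and IL-17F mRNA expression was quantified by qPCR and compared with the placebo arm.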
(Real-time PCR tracks product formation cycle by cycle.)

Series [2] concerns the target T1, Nuclear receptor ROR-gamma (Mus musculus, UniProt P51450).
T1 sequence (P51450 whole entry): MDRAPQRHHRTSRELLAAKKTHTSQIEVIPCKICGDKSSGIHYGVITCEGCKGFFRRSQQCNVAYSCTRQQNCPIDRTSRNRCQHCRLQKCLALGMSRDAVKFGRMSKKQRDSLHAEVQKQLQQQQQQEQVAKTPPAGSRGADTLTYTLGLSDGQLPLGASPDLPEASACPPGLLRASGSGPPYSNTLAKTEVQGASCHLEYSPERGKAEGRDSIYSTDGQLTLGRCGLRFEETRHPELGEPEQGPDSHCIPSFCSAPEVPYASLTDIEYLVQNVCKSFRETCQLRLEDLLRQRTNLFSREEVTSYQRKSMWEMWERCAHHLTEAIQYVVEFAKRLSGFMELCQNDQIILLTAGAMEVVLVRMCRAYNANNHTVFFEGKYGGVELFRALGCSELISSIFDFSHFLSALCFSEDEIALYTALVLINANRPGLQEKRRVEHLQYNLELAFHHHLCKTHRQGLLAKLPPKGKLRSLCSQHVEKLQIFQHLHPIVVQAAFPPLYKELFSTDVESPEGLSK
Description: Inverse agonist activity at RORgammat in mouse Th17 cells assessed as inhibition of CD3/CD28/IL-1/IL-23-induced IL-17A production measured after 24 hrs by AlphaLISA assay. Format: cell-based.

Series [3] has as its system Mus musculus. Description: Protection against imiquimod-induced C57BL/6 mouse model of psoriasis assessed as reduction in IL-17F mRNA levels at 10 mg/kg, po BID for 7 days by RT-PCR analysis relative to control. Format: functional. Also noted: scale not given: the % may be the effect or the level left. Particulars: time 7 day.
Series [4] addresses Voltage-gated inwardly rectifying potassium channel KCNH2 (Homo sapiens, UniProt Q12809). The series is described as follows: Inhibition of human ERG by patch-clamp assay.
Series [5] deals with Mus musculus. Description: Protection against recombinant human IL23-induced acanthosis C57BL/6 mouse model assessed as inhibition of ear thickening at 3 mg/kg, po BID for 10 days and measured every other day relative to control. Format: functional. Particulars: C57BL/6, po, 240 h, time 10 day. Put shortly: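 IL-23 ear-injection acanthosis model in C57BL/6 mice with BID oral dosing. Ear thickness % change was recorded every other day, before each next injection, from a day 0 baseline. Inhibition of ear thickening was calculated against the placebo arm from the area under the curve over the study duration.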

Series [6] has as its system Mus musculus. The series is described as follows: Protection against recombinant human IL23-induced acanthosis C57BL/6 mouse model assessed as change in ear thickness score at 15 mg/kg, po BID for 10 days and measured every other day relative to control. In kind it is functional. Particulars: time 10 day. In short, it runs like this:
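IL-23 was injected into the ear of C57BL/6 mice to induce dermal inflammation and epidermal hyperplasia. Ear thickness was measured at baseline on day 0, then as % change every other day before each next ear injection. Oral dosing was BID.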

Series [7] has as its system Mus musculus. Description: Protection against recombinant human IL23-induced acanthosis C57BL/6 mouse model assessed as reduction in IL-17F mRNA levels at 3 mg/kg, po BID BID for 10 days by qRT-PCR analysis relative to control. Format: functional. Also noted: scale not given: the % may be the effect or the level left. The following applies: time 10 day. In short, it runs like this:
as §1

Series [8] relates to Mus musculus. The series is described as follows: Protection against imiquimod-induced C57BL/6 mouse model of psoriasis assessed as reduction in IL-17A mRNA levels at 10 mg/kg, po BID for 7 days by RT-PCR analysis relative to control. Format: functional. Also noted: scale not given: the % may be the effect or the level left. The following applies: time 7 day.
For series [9], the target named is T2, Oxysterols receptor LXR-alpha (Homo sapiens, UniProt Q13133).
T2 sequence (Q13133 whole entry): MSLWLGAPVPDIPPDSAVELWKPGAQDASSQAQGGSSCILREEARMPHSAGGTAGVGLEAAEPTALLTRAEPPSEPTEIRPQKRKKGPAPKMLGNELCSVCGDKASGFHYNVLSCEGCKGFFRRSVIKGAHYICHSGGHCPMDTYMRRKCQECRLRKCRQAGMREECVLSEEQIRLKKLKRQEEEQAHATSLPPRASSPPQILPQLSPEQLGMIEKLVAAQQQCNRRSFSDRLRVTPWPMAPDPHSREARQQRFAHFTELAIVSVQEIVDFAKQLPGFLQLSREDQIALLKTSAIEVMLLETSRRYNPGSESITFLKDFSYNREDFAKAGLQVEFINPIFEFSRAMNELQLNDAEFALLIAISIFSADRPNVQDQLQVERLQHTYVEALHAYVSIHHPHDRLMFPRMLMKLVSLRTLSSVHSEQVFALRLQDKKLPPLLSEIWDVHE
Description: Inverse agonist activity at LXRalpha (unknown origin).

Series [10] relates to Mus musculus. Description: Protection against recombinant human IL23-induced acanthosis C57BL/6 mouse model assessed as reduction in IL-17A mRNA levels at 3 mg/kg, po BID BID for 10 days by qRT-PCR analysis relative to control. Format: functional. More on the design: scale not given: the % may be the effect or the level left. Particulars: time 10 day. In short, it runs like this:
as §1

The target in another series is T3, Cytochrome P450 1A2 (Homo sapiens, UniProt P05177).
T3 sequence (P05177 whole entry): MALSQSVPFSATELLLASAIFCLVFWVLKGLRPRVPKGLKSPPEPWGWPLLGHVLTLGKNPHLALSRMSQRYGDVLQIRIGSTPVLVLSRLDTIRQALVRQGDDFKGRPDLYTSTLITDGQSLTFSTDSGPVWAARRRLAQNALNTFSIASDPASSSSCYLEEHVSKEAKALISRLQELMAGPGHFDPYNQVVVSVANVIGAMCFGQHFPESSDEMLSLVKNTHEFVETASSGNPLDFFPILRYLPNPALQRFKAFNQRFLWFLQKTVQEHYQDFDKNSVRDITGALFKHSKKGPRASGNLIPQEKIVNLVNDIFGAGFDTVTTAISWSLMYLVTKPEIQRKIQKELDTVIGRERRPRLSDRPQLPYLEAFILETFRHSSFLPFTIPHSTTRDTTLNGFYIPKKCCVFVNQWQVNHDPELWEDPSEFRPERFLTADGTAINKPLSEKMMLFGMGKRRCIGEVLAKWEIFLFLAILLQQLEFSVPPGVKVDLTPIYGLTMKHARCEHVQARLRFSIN
The series is described as follows: Inhibition of CYP1A2 (unknown origin). Format: ADME.

A short description of series [11]: Oral bioavailability in mouse at 4 mg/kg. In kind it is ADME, organism-based. Particulars: in vivo. Put shortly:
(§2)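 Single-dose PK, IV and PO. Doses: mouse and rat 2 mg/kg IV / 4 mg/kg PO; dog and cyno 1 mg/kg IV, with 1 or 2 mg/kg PO.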

Series [12] is described as follows: AUC (0 to 24 hrs) in cynomolgus monkey at 2 mg/kg, po. In kind it is ADME, organism-based, Macaca fascicularis. Also noted: time < 24 hr, route oral, dose 2 mg/kg. The following applies: in vivo.
Series [13] can be described thus: Cmax in rat at 4 mg/kg, po. In kind it is ADME, organism-based. Also noted: route oral, dose 4 mg/kg. The following applies: in vivo. Put shortly:
as §2

The nature of series [14]: Cmax in cynomolgus monkey at 2 mg/kg, po. Also noted: route oral, dose 2 mg/kg. The following applies: in vivo. In kind it is ADME, organism-based, Macaca fascicularis. Put shortly:
as §2

The test system of series [15] is Mus musculus. The series is described as follows: Protection against recombinant human IL23-induced acanthosis C57BL/6 mouse model assessed as reduction in IL-17F mRNA levels at 15 mg/kg, po BID BID for 10 days by qRT-PCR analysis relative to control. In kind it is functional. Also noted: scale not given: the % may be the effect or the level left. The following applies: time 10 day. In short, it runs like this:
as §1

Sequence of Voltage-gated inwardly rectifying potassium channel KCNH2 (Q12809 whole entry): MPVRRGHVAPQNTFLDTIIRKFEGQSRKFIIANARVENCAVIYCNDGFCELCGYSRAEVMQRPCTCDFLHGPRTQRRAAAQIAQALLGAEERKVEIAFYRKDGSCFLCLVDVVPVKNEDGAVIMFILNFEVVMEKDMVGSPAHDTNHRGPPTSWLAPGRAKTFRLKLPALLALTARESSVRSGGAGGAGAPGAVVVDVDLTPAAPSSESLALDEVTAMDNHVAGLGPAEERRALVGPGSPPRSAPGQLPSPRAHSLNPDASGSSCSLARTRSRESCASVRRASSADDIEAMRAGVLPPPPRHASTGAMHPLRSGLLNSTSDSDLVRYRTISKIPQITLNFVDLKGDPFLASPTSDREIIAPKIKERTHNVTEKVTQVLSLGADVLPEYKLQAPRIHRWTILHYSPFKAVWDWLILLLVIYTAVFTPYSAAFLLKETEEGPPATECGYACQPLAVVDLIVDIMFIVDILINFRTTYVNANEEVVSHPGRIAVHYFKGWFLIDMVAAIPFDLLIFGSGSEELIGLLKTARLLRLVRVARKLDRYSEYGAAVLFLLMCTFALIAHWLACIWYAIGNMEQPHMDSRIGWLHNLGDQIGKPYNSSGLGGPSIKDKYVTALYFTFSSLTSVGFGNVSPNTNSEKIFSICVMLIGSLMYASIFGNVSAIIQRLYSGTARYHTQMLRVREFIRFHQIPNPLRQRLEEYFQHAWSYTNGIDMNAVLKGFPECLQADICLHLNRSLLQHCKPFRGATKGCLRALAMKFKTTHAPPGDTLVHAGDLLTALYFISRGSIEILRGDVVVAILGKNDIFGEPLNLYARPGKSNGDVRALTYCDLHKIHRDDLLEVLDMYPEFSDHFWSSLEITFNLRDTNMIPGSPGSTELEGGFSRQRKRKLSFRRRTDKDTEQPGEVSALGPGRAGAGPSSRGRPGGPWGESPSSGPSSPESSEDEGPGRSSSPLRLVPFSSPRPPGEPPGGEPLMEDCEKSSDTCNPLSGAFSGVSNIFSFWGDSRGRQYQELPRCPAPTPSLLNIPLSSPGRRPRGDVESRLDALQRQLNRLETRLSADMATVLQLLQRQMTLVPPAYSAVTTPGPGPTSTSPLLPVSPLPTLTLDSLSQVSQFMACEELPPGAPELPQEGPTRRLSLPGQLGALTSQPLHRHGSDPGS

For orientation: EC50 means the concentration needed to bring the measured effect to its halfway point. Usually IC50 stands for the concentration that gives 50% inhibition. By inhibition in vivo is commonly meant the change of the read-out against control, counted positive when it falls. In general, bioavailability refers to the share of a dose that reaches the circulation, judged against a reference dose that is usually intravenous. For orientation: AUC(0-t) means exposure summed from dosing to a finite time, without extrapolation to infinity. For orientation: Cmax means the peak of the concentration-time curve. As for `CC(C)(O)C(=O)N[C@@H]1CC[C@@]2(S(=O)(=O)c3ccc(F)cc3)c3ccc(C(F)(C(F)(F)F)C(F)(F)F)cc3CC[C@@H]12`, the Activity amounted to 71.6% with Mus musculus [1]; 89.7% in the series on Mus musculus [3]; 66.8% with Mus musculus [6]; 13.7% in the series with Mus musculus [7]; 76.7% in the series with Mus musculus [8]; 2.7% in the series on Mus musculus [10]. The Activity in the series with Mus musculus [15] stood at 79.6%. Besides, the results for the EC50 in [2] and in series [9] were 2.7 nM and more than 5 µM, respectively. In addition, the IC50 was 19 µM in series [4] and 20 µM against Cytochrome P450 1A2. In addition, in the series with Mus musculus [5], the inhibition in vivo at 3 mg/kg is 42.3%. Moreover, in series [11], the bioavailability was 100%. Moreover, in [12], the AUC(0-t) at 24 h was 18 µM·h. Moreover, the Cmax in series [13] stood at 1000 nM; in series [14] it was 1100 nM.
